# Reference: ChEMBL document CHEMBL5335845, “Discovery of GLPG2737, a Potent Type 2 Corrector of CFTR for the Treatment of Cystic Fibrosis in Combination with a Potentiator and a Type 1 Co-corrector” (J Med Chem, 2024)
# Assays:
# [1] = Clearance in Sprague-Dawley rat at 1 mg/kg, iv measured after 24 hrs by LC-MS/MS analysis; format: ADME, organism-based; settings: in vivo
# [2] = Metabolic stability in human hepatocyte assessed as unbound intrinsic clearance at 1 uM incubated for 180 mins by LC-MS/MS analysis; format: ADME, cell-based; settings: hepatocytes, 3 h
# [3] = Metabolic stability in rat hepatocyte assessed as unbound intrinsic clearance at 1 uM incubated for 180 mins by LC-MS/MS analysis; format: ADME, cell-based; settings: hepatocytes, 3 h
# [4] = Plasma clearance in Sprague-Dawley rat at 5 mg/kg, po or 0.1 mg/kg, iv measured upto 24 hrs by LC-MS/MS analysis; format: ADME, organism-based; settings: in vivo
# Summary of the method: (§1)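 Male Sprague–Dawley rats (6–8 weeks), iv tail-vein bolus 0.1 mg/kg in PEG200/water 60/40, or oral gavage 5 mg/kg suspension in 0.5% MC after ≥12 h fast; plasma (Li-heparin) sampled to 24 h, n = 3 per route, LC-MS/MS; noncompartmental analysis.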
# [5] = Metabolic stability in dog hepatocyte assessed as unbound intrinsic clearance at 1 uM incubated for 180 mins by LC-MS/MS analysis; format: ADME, cell-based, Canis lupus familiaris; settings: hepatocytes, 3 h
# [6] = Metabolic stability in rat liver microsomes assessed as unbound intrinsic clearance at 1 uM incubated for 30 mins by LC-MS/MS analysis; format: ADME, Microsome; settings: 0.5 h
# [7] = Metabolic stability in human liver microsomes assessed as unbound intrinsic clearance at 1 uM incubated for 30 mins by LC-MS/MS analysis; format: ADME, Microsome; settings: 0.5 h
# [8] = biological target: T1, Cytochrome P450 3A4 (Homo sapiens, UniProt P08684); assay: Induction of CYP3A4 in human hepatocytes assessed as mRNA at 10 uM after 72 hrs by qPCR analysis relative to rifampicin; format: ADME, cell-based, Hepatocyte
# T1 sequence (P08684 whole entry): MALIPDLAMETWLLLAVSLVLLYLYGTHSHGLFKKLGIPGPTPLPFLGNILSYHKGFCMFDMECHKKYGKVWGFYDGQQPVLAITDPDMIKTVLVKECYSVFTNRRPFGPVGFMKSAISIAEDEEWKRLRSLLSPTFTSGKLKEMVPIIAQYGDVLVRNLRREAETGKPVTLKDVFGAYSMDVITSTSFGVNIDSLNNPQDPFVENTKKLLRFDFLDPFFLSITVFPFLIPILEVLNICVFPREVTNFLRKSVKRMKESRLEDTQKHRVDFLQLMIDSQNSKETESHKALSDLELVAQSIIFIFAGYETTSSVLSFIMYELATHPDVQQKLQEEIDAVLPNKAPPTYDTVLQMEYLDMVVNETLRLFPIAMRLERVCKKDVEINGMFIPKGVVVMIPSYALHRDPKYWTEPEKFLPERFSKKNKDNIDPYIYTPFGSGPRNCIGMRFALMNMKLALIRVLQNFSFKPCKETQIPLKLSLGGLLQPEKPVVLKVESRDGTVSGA
# Summary of the method: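 Single-donor cryopreserved human hepatocytes, 0.1 × 10^6 cells/well, exposed to 10 μM compound (0.1% DMSO) in triplicate for 72 h with daily renewal; RNA RT-qPCR for CYP3A4 vs endogenous control, 2^-ΔΔCT relative to vehicle, expressed as % of 10 μM rifampicin.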
# [9] = Plasma protein binding in rat at 5 uM measured after 4 hrs under shaking by LC-MS/MS analysis; format: ADME, cell-free; settings: read-out: PPB (converted)
# Summary of the method: (§2)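 Equilibrium dialysis of compound 5 μM (0.5% DMSO) in plasma against PBS pH 7.4, 4 h at 37 °C with shaking; matrix-matched samples, acetonitrile precipitation, LC-MS/MS; % bound from plasma and buffer peak areas.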
# [10] = Intestinal permeability across apical to basolateral side in human Caco-2 cells at 10 uM measured after 1 hr by LC-MS/MS analysis; format: ADME, cell-based; settings: read-out: permeability
# [11] = Plasma protein binding in dog at 5 uM measured after 4 hrs under shaking by LC-MS/MS analysis; format: ADME, cell-free, Canis lupus familiaris; settings: read-out: PPB (converted); summary of the method: as §2
# [12] = Half life in Beagle dog at 0.1 mg/kg, iv measured upto 24 hrs by LC-MS/MS analysis; format: ADME, organism-based, Canis lupus familiaris; settings: in vivo
# [13] = Thermodynamic solubility of the compound in fasted simulated gastric fluid measured after 24 hrs by LC-MS/MS analysis; format: physicochemical; settings: read-out: Therm_solubility
# Summary of the method: (§3)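 Solid compound at 1 mg/mL in fasted simulated gastric fluid or pH 7.4 buffer, stirred 24 h at room temperature, centrifuged and filtered, diluted and quantified by LC-MS/MS against standard curve.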
# [14] = biological target: Voltage-gated inwardly rectifying potassium channel KCNH2 (Homo sapiens, UniProt Q12809); assay: Inhibition of human ERG by manual patch clamp test; format: toxicity
# Chain of Voltage-gated inwardly rectifying potassium channel KCNH2 (Q12809 whole entry): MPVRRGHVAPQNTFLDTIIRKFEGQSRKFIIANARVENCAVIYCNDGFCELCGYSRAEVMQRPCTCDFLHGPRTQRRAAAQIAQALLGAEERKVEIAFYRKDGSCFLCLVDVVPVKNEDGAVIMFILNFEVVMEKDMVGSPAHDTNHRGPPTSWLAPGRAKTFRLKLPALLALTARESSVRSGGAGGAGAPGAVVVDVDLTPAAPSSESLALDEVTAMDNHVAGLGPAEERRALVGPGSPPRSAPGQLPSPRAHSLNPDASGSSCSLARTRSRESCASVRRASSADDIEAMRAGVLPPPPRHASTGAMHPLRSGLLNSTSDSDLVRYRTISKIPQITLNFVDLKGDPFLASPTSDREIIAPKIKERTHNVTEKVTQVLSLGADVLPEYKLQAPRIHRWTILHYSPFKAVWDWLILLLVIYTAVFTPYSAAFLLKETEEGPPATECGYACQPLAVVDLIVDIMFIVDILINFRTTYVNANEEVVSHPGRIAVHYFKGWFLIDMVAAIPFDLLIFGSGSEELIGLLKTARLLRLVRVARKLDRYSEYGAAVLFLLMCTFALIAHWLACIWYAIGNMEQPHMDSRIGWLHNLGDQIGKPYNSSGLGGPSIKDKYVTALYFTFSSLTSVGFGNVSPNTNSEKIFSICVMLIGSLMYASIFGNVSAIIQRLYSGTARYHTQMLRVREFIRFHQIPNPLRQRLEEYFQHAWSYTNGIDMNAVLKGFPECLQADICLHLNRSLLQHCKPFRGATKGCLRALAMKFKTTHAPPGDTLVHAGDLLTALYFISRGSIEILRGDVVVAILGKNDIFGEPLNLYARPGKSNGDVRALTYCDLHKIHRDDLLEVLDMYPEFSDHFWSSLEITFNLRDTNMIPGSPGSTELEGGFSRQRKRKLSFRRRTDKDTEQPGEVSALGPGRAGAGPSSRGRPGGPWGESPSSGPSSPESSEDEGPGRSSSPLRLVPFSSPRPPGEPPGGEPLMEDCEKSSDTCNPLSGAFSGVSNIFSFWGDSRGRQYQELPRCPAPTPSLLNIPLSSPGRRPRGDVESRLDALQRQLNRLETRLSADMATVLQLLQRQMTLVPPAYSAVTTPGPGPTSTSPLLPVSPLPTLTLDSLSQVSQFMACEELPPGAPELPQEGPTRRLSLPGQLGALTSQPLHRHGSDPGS
# [15] = biological target: T1, Cytochrome P450 3A4; assay: Inhibition of CYP3A4 in human liver microsomes using midazolam as substrate in presence of NADPH by LC/MS/MS analysis; format: ADME, Microsome
# [16] = Volume of distribution at steady state in Sprague-Dawley rat at 5 mg/kg, po or 0.1 mg/kg, iv measured upto 24 hrs by LC-MS/MS analysis; format: ADME, organism-based; settings: in vivo; summary of the method: as §1
# [17] = Plasma protein binding in human at 5 uM measured after 4 hrs under shaking by LC-MS/MS analysis; format: ADME, cell-free; settings: read-out: PPB (converted); summary of the method: as §2
# [18] = Apparent permeability from apical to basolateral side in MDCKII-MDR1 cells at 10 uM measured after 1 hr by LC-MS/MS analysis; format: ADME, cell-based, Canis lupus familiaris; settings: dog, MDCK-MDR1
# [19] = Half life in Sprague-Dawley rat at 0.1 mg/kg, iv measured upto 24 hrs by LC-MS/MS analysis; format: ADME, organism-based; settings: in vivo; summary of the method: as §1
# [20] = biological target: Sigma receptor (Homo sapiens, UniProt Q99720+Q5BJF2); assay: Inhibition of human Sigma receptor; format: protein assay
# Summary of the method: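 Radioligand binding panel: displacement of cognate radioligand from human H1 or Sigma receptor, IC50 determined.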
# [21] = biological target: T1, Cytochrome P450 3A4; assay: Inhibition of CYP3A4 in human liver microsomes using testosterone as substrate in presence of NADPH by LC/MS/MS analysis; format: ADME, Microsome
# [22] = Thermodynamic solubility of the compound at pH 7.4 measured after 24 hrs by LC-MS/MS analysis; format: physicochemical; settings: buffer, read-out: Therm_solubility; summary of the method: as §3
# [23] = Genotoxicity in Salmonella typhimurium by Ames test; format: toxicity; settings: salmonella enterica subsp. enterica serovar typhimurium
# [24] = Unbound clearance in Sprague-Dawley rat at 5 mg/kg, po or 0.1 mg/kg, iv measured upto 24 hrs by LC-MS/MS analysis; format: ADME, organism-based; settings: in vivo; summary of the method: as §1
# [25] = Volume of distribution at steady state in Beagle dog at 5 mg/kg, po or 0.1 mg/kg, iv measured upto 24 hrs by LC-MS/MS analysis; format: ADME, organism-based, Canis lupus familiaris; settings: in vivo
# [26] = Plasma clearance in Beagle dog iv measured upto 24 hrs by LC-MS/MS analysis
# [27] = Unbound clearance in Beagle dog at 5 mg/kg, po measured upto 24 hrs by LC-MS/MS analysis; format: ADME, organism-based, Canis lupus familiaris; settings: in vivo
# Summary of the method: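 Male Beagle dogs (n = 3), iv 10 min […], then after 3-day washout oral gavage 5 or 1 mg/kg in PEG400/0.5% MC or 0.5% MC after ≥12 h fast; jugular or cephalic blood (Li-heparin) to 24 h, plasma by LC-MS/MS.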
smiles,measurement,setting,value
O=C(O)c1cc(-c2ccc(N3CCOCC3)cc2)c2c(C3CCC3)nn(-c3ccccc3)c2n1,CL,[1],3.3 mL/min/kg
CS(=O)(=O)NC(=O)c1cc(-c2ccc(N3CCC(C#N)CC3)nc2)c2c(C3CCC3)nn(-c3ccccc3)c2n1,CL,[1],0.41 mL/min/kg
CN(C)S(=O)(=O)NC(=O)c1cc(N2CCC(N3CCOCC3)CC2)c2c(C3CCC3)nn(-c3ccc(F)cc3)c2n1,CL free,[2],< 11 mL/min/kg
same,CL free,[3],49 mL/min/kg
same,CL,[4],3.17 mL/min/kg
same,CL free,[5],31.7 mL/min/kg
COc1ccc(-c2cc(C(=O)O)nc3c2c(C)nn3-c2ccccc2)cc1,CL free,[6],180 mL/min/kg
same,CL free,[7],173 mL/min/kg
same,CL free,[3],305 mL/min/kg
Cc1nn(-c2ccccc2)c2nc(C(=O)O)cc(-c3ccc(N4CCOCC4)cc3)c12,CL free,[6],< 43.3 mL/min/kg
same,CL free,[2],< 45.7 mL/min/kg
same,CL free,[7],< 28.3 mL/min/kg
same,CL free,[3],67 mL/min/kg
COc1ccc(-c2cc(C(=O)O)nc3c2c(C)nn3-c2ccc(C)cc2)cc1,CL free,[6],182 mL/min/kg
same,CL free,[7],< 59.8 mL/min/kg
same,CL free,[3],263 mL/min/kg
CS(=O)(=O)NC(=O)c1cc(N2CCC(N3CCOCC3)CC2)c2c(C3CCC3)nn(-c3ccc(F)cc3)c2n1,CL free,[3],< 11.5 mL/min/kg
same,Activity,[8],9%
COC1CCN(c2cc(C(=O)NS(=O)(=O)N(C)C)nc3c2c(C2CCC2)nn3-c2ccc(F)cc2)CC1,"fraction unbound at 4 h, 5 µM",[9],0.016
same,"Papp A→B at 1 h, 10 µM",[10],24.5 ×10⁻⁶ cm/s
same,"fraction unbound at 4 h, 5 µM",[11],0.025
same,CL free,[2],< 12.8 mL/min/kg
same,half-life,[12],5.4 h
same,solubility thermodynamic at 24 h,[13],10.9 µg/mL
same,inhibition (INH),[14],Not Active
same,IC50,[15],> 100 µM
same,Vdss,[16],1.38 L/kg
same,"fraction unbound at 4 h, 5 µM",[17],0.02
same,"Papp A→B at 1 h, 10 µM",[18],5.45 ×10⁻⁶ cm/s
same,half-life,[19],3.45 h
same,IC50,[20],0.36 µM
same,CL free,[3],66.2 mL/min/kg
same,IC50,[21],> 100 µM
same,CL,[4],5.33 mL/min/kg
same,CL free,[5],< 24.8 mL/min/kg
same,solubility thermodynamic at 24 h,[22],9.9 µg/mL
same,Activity,[23],Non-Toxic
same,CL free,[24],333 mL/min/kg
same,Vdss,[25],1.37 L/kg
same,clearance,[26],3.5 mL/min/kg
same,Activity,[8],4%
same,CL free,[27],178 mL/min/kg
